Source: PubChem BioAssay (several laboratories)
AI-2 QS mod: Vibrio harveyi AI-2 quorum sensing modulation. Vibrio harveyi JMH597 AI-2 luminescence/OD600 ratio, 9 h; stronger effect = lower value; strain lacks LuxN and CqsS sensors; 0 = neutral-control median. activity change, % at 7.5 µM. hit rate 0.4% among 300,000; in the data active means activity change below about -75%, passing the limit was not always enough; inconclusive means no clear call, values can overlap the other calls;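 further: luminescence divided by OD600 gain over 9 h not by final OD600 alone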
HTR2A ag: agonists of mouse serotonin 5-HT2A receptor (HTR2A); P35363; CHO-K1 mHTR2A beta-arrestin complementation, luminescence; percent of 30 µM serotonin response; activation, % at 7.6 µM; hit rate 0.66% among 360,000;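 active means activation above a run cutoff, the mean activation of all tested compounds plus 3 SD, cut at about 14% in these data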;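 further: 0% = plate median of compound wells and 100% = 30 µM serotonin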
TbMetRS inhib: blocks T. brucei methionyl-tRNA synthetase activity | purified T. brucei MetRS, ATP depletion, Kinase-Glo luminescence | inhibition, % at 11.9 µM | hit rate 0.4% among 360,000 | AID 624268;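 active means inhibition above a per-plate cutoff of the control wells' mean inhibition plus 3 SD, cut at about 5.5% in these data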;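 further: 0% = DMSO wells median and 100% = median of wells with control inhibitor compound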
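Material: T. brucei methionyl-tRNA synthetase, purified; reagent: substrates ATP, L-methionine and bulk Escherichia coli tRNA; dosing: 11.9 µM single point; timing: 15 min plus 2 h at 25 °C; detection: luminescence of leftover ATP; evaluation: % inhibition; control set: DMSO-only wells as low control; replicates: singlicate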
AHR act: activators of human aryl hydrocarbon receptor; P35869; AHR-responsive luciferase reporter cells, luminescence; activation, % at 5 µM; hit rate 2.5% among 320,000; in the data active means activation above about 47%;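 further: 0% = vehicle wells and 100% = reference agonist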
Target sequence (P35869 whole entry, looked up): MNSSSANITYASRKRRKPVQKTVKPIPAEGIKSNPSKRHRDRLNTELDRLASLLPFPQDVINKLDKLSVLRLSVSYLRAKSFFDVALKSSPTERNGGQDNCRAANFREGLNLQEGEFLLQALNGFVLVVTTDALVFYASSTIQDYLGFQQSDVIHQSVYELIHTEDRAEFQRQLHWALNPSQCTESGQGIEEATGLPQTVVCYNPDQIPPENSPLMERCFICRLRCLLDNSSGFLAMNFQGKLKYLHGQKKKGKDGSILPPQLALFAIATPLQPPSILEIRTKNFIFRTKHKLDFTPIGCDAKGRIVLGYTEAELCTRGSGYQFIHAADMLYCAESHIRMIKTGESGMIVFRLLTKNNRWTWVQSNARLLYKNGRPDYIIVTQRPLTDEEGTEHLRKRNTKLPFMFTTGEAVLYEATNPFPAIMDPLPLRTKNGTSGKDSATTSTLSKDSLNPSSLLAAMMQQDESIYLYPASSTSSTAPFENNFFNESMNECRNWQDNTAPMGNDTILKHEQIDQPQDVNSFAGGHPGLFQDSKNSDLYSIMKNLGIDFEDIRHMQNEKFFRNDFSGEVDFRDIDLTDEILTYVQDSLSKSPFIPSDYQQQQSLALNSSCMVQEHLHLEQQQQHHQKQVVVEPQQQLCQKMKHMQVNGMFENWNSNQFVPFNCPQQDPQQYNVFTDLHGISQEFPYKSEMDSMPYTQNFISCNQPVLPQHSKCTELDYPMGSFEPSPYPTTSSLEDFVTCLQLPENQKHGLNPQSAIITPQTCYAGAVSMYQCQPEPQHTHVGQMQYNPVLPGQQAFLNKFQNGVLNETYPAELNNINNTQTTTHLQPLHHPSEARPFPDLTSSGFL
MsrA act: activators of bovine methionine sulfoxide reductase A. purified bovine MsrA, absorbance read-out. AID 602163. activation, % at 10.6 µM. hit rate 0.3% among 360,000; in the data active means activation above about 7.5%;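 further: 0% = vehicle and 100% = reference activator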
MsrA inh: inhibitors of bovine MsrA; purified bovine MsrA, absorbance read-out; inhibition, % at 15.5 µM; hit rate 0.75% among 360,000; in the data active means inhibition above about 4.5%;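 further: 0% = vehicle wells with enzyme and 100% = reference inhibitor wells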
JMH597 growth rt: retest: blocks Vibrio harveyi JMH597 growth; shares compounds with AI-2 QS mod; OD600 absorbance, 9 h; lacks LuxN and CqsS sensors; growth inhibition, % at 7.5 µM; hit rate 1% among 750; AID 2726;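 active means every replicate shows growth inhibition above 50%; inconclusive means at least half, but not all, replicates pass that cutoff; inactive means fewer than half of replicates pass it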
BB721 const-QS lum: retest counter-screen: BB721 constitutive quorum sensing luminescence decrease; shares compounds with AI-2 QS mod; hit rate 95% among 750; inhibition, % at 7.5 µM; Vibrio harveyi BB721 luminescence, 9 h; AID 2727;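 active means inhibition above about 80% in every replicate, not just on average, limit read from the data; inconclusive means at least half of replicates past the limit, but not all; inactive means fewer than half of replicates past the limit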
BB721 growth rt: retest Vibrio harveyi BB721 growth inhibition; hit rate 3% among 750; growth inhibition, % at 7.5 µM; shares compounds with AI-2 QS mod; OD600 absorbance, 9 h; AID 2728;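 active means every replicate shows growth inhibition above 50%; inconclusive means at least half but not all replicates above 50% inhibition; inactive means under half of replicates above 50% inhibition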
AI-2 QS JMH597: Vibrio harveyi AI-2 signaling luminescence modulation – JMH597 strain, confirmation. shares compounds with AI-2 QS mod. Vibrio harveyi JMH597 AI-2 quorum sensing luminescence, 9 h; luxN and CqsS knockout, AI-2 only. inhibition, % at 7.5 µM. hit rate 97% among 750. AID 2736;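 active means every replicate shows more than 75% inhibition of signal versus neutral control wells; inconclusive means half to three quarters of replicates exceed 75% inhibition; inactive means fewer than half of replicates exceed 75% inhibition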
* marks the source's active call; other numbers are inactive results; ? = inconclusive; . = no result shown. Shown are actives, neighbours in structure and some others; about 4.4% of the full set was active somewhere.

SMILES | AI-2 QS mod | HTR2A ag | TbMetRS inhib | AHR act | MsrA act | MsrA inh | JMH597 growth rt | BB721 const-QS lum | BB721 growth rt | AI-2 QS JMH597
CC(=O)Nc1ccc(S(=O)(=O)Nc2ccc3c(c2)OCCO3)cc1Cl | -97* | 0 | -1 | 1 | -2 | 0 | 5 | 99* | -35 | 100*
c1ccc(-c2noc(CSc3nc4ccccc4o3)n2)cc1 | ? | -2 | -1 | 2 | -2 | 0 | -3 | 87* | -34 | 94*
CCCCN1CC(=O)N2[C@H](c3ccc(Cl)cc3)[C@@H]3C(=O)N(CC)C(=O)[C@@H]3[C@]2(C)C1=O | 6 | 1 | 0 | 2 | -2 | 2 | . | . | . | .
O=C(NCCc1ccco1)c1cc(COc2cccc(C(F)(F)F)c2)on1 | -84* | -3 | 0 | 2 | -3 | 1 | 31 | 82* | -195 | 92*
CCN(CC)C(=O)C1=C(C)N(Cc2ccc(F)cc2)C(=O)C(CC(=O)NCCN2CCOCC2)C1 (stereo not drawn) | . | 0 | 0 | . | -2 | -1 | . | . | . | .
COc1ccc(-c2c(C#Cc3ccsc3)c3cc(-c4cccc5[nH]ccc45)ccc3n2C)cc1 | . | -9 | 0 | 12 | -7 | 1 | . | . | . | .
COc1ccc(S(=O)(=O)N2CC=C(c3ccccc3)CC2)cc1OC | . | -7 | 0 | . | -3 | 1 | . | . | . | .
CN(c1ccccc1)S(=O)(=O)c1cccc(NC(=O)Cn2cnc3ccccc3c2=O)c1 | -93* | 0 | -1 | 0 | -1 | 1 | 55 | 99* | 88* | 99*
CCc1ccc(OCC(=O)NC(=S)Nc2ccc(F)cc2)c(Br)c1 | 17 | 0 | 0 | 0 | 2 | 0 | . | . | . | .
NC(=O)[C@@H]1CCCN1C(=O)[C@H]1O[C@@H](n2ccc(N)nc2=O)[C@H](O)[C@@H]1O | . | . | . | . | . | 1 | . | . | . | .
CCOc1cccc(C=NNc2nc(=O)cc(C(=O)OC)s2)c1O | . | . | . | . | . | 1 | . | . | . | .
CC(=O)NC/C(C)=N\Nc1ccc([N+](=O)[O-])cc1 | -86* | 2 | -1 | 0 | -2 | 2 | 13 | 96* | 55* | 96*
Cc1cc(C(=O)Nc2cccc([N+](=O)[O-])c2C)cs1 | 36 | 4 | 0 | -6 | -3 | 1 | . | . | . | .
COc1ccc(C2(C(=O)NCCc3ccccc3)CCCC2)cc1OC | 2 | -6 | 0 | 1 | -1 | . | . | . | . | .
CC(C)CC(=O)/C=C/n1c(=S)oc2ccccc21 | -86* | -2 | 0 | 1 | -4 | -1 | 29 | 93* | 31 | 93*
CC1(C)CC(=O)C=C(Nc2cc(-c3ccccc3)[nH]n2)C1 | -79* | -2 | 0 | 7 | -4 | 2 | 0 | 90* | -12 | 94*
O=C(/C=C/c1ccc(F)cc1)NCc1cccs1 | -90* | -2 | 0 | 7 | -4 | -1 | 4 | 95* | 12 | 96*
COc1cc(OC)c2c(-c3ccccc3)cc(=O)oc2c1C(CCN1CCOCC1)c1ccc2c(c1)OCO2 (stereo not drawn) | . | -3 | -2 | . | -4 | 0 | . | . | . | .
COc1cc(/C=N/NC(=O)Cn2cnc3ccccc3c2=O)ccc1O | -89* | 0 | -1 | 0 | -5 | 1 | -7 | 95* | -17 | 97*
O=C(O)CC/C(=N\Nc1ccccc1[N+](=O)[O-])c1cccs1 | 3 | 3 | 0 | 16 | -3 | . | . | . | . | .
CN(C)c1cc[n+](CC(=O)Nc2ccc(Cl)c([N+](=O)[O-])c2)cc1 | -87* | -7 | 0 | 0 | 1 | -1 | 4 | 96* | -5 | 97*
FC(F)(F)c1cc(Cl)c2nc(-c3ccccc3)c(Cc3ccsc3)n2c1 | . | 4 | -2 | . | -11 | 0 | . | . | . | .
COC(=O)c1ccc(-c2noc(CN3C[C@H]4CC[C@H]3C4)n2)cc1 | -84* | 4 | 0 | 0 | 0 | 1 | -9 | 94* | 1 | 96*
CSCCC(NS(=O)(=O)c1ccc2c(c1)OCCO2)C(=O)N(C)Cc1ccccc1F (stereo not drawn) | . | 2 | 0 | -2 | -2 | 2 | . | . | . | .
COc1ccc(Cc2nc(-c3ccccn3)no2)cc1 | -88* | 2 | -1 | 2 | -4 | -1 | -9 | 95* | -20 | 96*
SMILES | AI-2 QS mod | HTR2A ag | TbMetRS inhib | AHR act | MsrA act | MsrA inh | JMH597 growth rt | BB721 const-QS lum | BB721 growth rt | AI-2 QS JMH597
COC(=O)CN1C(=S)N(c2ccc(OC)cc2)C(=O)C1CC(=O)Nc1ccc(F)cc1 (stereo not drawn) | -8 | 2 | 1 | 1 | -1 | 0 | . | . | . | .
COCc1cc(N2CCN(C(=O)OC(C)(C)C)C[C@H]2C)ccc1N1CC[C@@H](O)C1 | . | . | . | . | . | 1 | . | . | . | .
CC(C)(C)c1csc(NC(=O)Cn2cnc3ccccc3c2=O)n1 | -95* | 2 | 0 | 6 | -7 | 1 | 8 | 97* | -2 | 98*
CC(=O)c1cccc(NC(=O)C2CC(c3ccc(F)cc3)=NO2)c1 (stereo not drawn) | -91* | -9 | 0 | 0 | -3 | 1 | 26 | 97* | 19 | 98*
CC(=O)C1=C(C)N(Cc2ccc(F)cc2)C(=S)NC1c1cccc(Br)c1 (stereo not drawn) | . | . | . | . | . | 0 | . | . | . | .
CCn1c2ccccc2c2cc(NC(=O)c3ccc(C)c([N+](=O)[O-])c3)ccc21 | 21 | 2 | 0 | 19 | -4 | -1 | . | . | . | .
COc1ccc(N(CC(=O)N/N=C/c2ccc(OC3CSC3)cc2)S(=O)(=O)c2ccccc2)cc1 | 25 | 4 | -1 | 2 | -4 | 0 | . | . | . | .
O=C(CNC(=O)c1ccncc1)N/N=C/c1ccc(Br)cc1 | ? | 3 | 0 | -2 | -2 | -1 | 3 | 95* | 10 | 94*
Cc1ccccc1Nc1nc(N)nc(COc2ccc(C#N)cc2)n1 | -83* | 0 | -1 | 10 | -13 | 1 | 10 | 93* | 22 | 96*
Cc1ccccc1C(=O)O/N=C(\N)Cc1cccs1 | -87* | 6 | 0 | 24 | -5 | 0 | -7 | 95* | -8 | 96*
c1ccc(C2=NNC(c3ccco3)=Nc3ccccc32)cc1 | -3 | -1 | -1 | 8 | -8 | 0 | . | . | . | .
O=C(Nc1cccc(C(F)(F)F)c1)C1CCN(S(=O)(=O)c2cccnc2)CC1 | -83* | 3 | 0 | 3 | -3 | 0 | -29 | 92* | 28 | 94*
CCOC(=O)[C@H]1[C@H]2COc3ccc(OC)cc3[C@@H]2N2C(=O)CN(Cc3ccc(OC)cc3)C(=O)[C@@]12C | . | 6 | 0 | 3 | -3 | 0 | . | . | . | .
CC(=O)Nc1ccc(C(=O)OCc2ccc(Cl)cc2)cc1 | -91* | -6 | 0 | -1 | -1 | 0 | -12 | 97* | 58* | 96*
CCN=C1NC(c2cccc(Cl)c2)C(C(=O)OC)=C(C)N1Cc1ccccc1C(F)(F)F (stereo not drawn) | . | . | . | . | . | 0 | . | . | . | .
